Assay outcomes from PubChem.
TPT1 inh – C. albicans TPT1 enzyme inhibition; recombinant caTPT1, FP RNA substrate dephosphorylation; 300,000 compounds, 0.81% hits; AID 1962; inhibition, % at 5 µM;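 active = inhibition above the mean of all tested compounds plus 3 SD, set per screening campaign, cut at about 24% in these data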;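 note: plate controls were DMSO alone for no effect and ferristatin control at 100 nM for full effect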
CSN deneddyl inh – CSN deneddylation inhibition. Q92905. Purified CSN, SCF-Nedd8-OG deneddylation, fluorescence polarization. inhibition, % at 12.5 µM. 360,000 compounds, 0.38% hits;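 active = pattern-corrected inhibition above about 35%, with an unprinted fluorescence ratio check between 0.5 and 1.5, limit read from the data, passing the limit was not always enough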;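 note: 0% = enzyme with substrate and 100% = substrate without enzyme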
Target sequence (Q92905 whole entry, looked up, one chain of several): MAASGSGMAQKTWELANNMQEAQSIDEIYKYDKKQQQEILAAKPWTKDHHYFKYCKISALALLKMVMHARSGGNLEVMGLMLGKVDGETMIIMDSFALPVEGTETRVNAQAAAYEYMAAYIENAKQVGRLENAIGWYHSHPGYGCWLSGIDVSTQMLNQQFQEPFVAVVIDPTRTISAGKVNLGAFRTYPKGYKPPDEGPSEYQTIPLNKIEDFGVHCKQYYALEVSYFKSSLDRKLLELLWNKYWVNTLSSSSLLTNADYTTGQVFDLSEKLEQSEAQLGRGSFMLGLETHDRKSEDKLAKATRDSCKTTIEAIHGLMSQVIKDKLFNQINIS
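Test system: purified human Csn5 enzyme expressed in HEK293T cells. Amount: 0.24 nM enzyme. Reagent: SCFSkp2-Nedd8OG substrate at 10 nM final. Schedule: 90 min incubation of compound, enzyme and substrate at room temperature. Detection: fluorescence polarization. Read-out: % inhibition of substrate cleavage by Csn5.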
Rpn11 inh – inhibitors of human proteasome Rpn11 | human 26S proteasome, Ub4-pepOG fluorescence polarization; 20S core pre-blocked with epoxomicin | calls only at 20 µM | 360,000 compounds, 0.59% hits | AID 588493;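 active = inhibition at 20 µM, scaled to each plate's controls, above about 33%, limit read from the data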
Target sequence (O00487 whole entry, looked up): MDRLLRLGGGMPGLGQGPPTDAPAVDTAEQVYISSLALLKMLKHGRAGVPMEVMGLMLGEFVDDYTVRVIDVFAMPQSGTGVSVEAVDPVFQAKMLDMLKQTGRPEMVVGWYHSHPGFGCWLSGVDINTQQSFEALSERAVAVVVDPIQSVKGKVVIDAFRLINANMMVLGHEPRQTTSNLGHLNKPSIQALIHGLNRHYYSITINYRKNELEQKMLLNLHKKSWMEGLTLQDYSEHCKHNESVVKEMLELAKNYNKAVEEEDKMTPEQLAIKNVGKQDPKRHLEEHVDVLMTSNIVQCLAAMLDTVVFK
HNF4A DNA FP – change in binding of human HNF4 alpha to DNA | HNF4a-FITC DNA binding, fluorescence polarization, 1 h | P41235 | 360,000 compounds, 0.3% hits | AID 1224865 | activity change, % at 10 µM; in the data active = activity change above about 30%, passing the limit was not always enough
caTPT1 confirm – TPT1 (C. albicans) inhibition, confirmation; shares compounds with TPT1 inh; recombinant caTPT1, fluorescence polarization, RNase T1 coupled; inhibition, % at 5 µM; 2,400 compounds, 74% hits;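 active = inhibition above the primary screen limit, the mean inhibition of all tested compounds plus 3 SD, cut at about 25% in these data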
RNase T1 inh – blocks Aspergillus oryzae RNase T1, a TPT1 counter-screen | RNase T1 cleavage, fluorescence polarization, 1536-well | 2,400 compounds, 83% hits | shares compounds with TPT1 inh | inhibition, % at 5 µM;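 active = inhibition above the solvent-only control well mean plus 3 SD, limit set per screening run, cut at about 23% in these data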;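 note: plate controls were DMSO wells with enzyme for no effect and wells without RNase T1 for full effect; inhibitors block cleavage so intact labeled substrate keeps polarization high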
* hit, by the source's call; i = inactive; / = no result shown; + = active, no number. An excerpt weighted towards active compounds, which were near 1.5% of everything screened.

SMILES | TPT1 inh | CSN deneddyl inh | Rpn11 inh | HNF4A DNA FP | caTPT1 confirm | RNase T1 inh
CCn1cc(/C=C/c2cc[n+](C)cc2)c2ccccc21 | 39* | -73 | / | 81 | 43* | 50*
CCCNC(=O)Cn1c(=O)/c(=C\c2ccc(-c3ccc([N+](=O)[O-])cc3)o2)s/c1=C\C(=O)C(C)(C)C | 109* | 35 | / | 135 | 99* | 99*
Cc1[nH]c2ccccc2c1/C=N/NC(=O)c1cccc([N+](=O)[O-])c1 | 3 | -4 | i | 3 | / | /
Cc1cc(C)cc(NC(=O)/C(C#N)=C/c2cn(CC(=O)NCc3ccco3)c3ccccc23)c1 | 2 | -5 | i | -1 | / | /
Cn1c(N/N=C/c2c[nH]c3ccccc23)nc2ccccc21 | 0 | 3 | i | -3 | / | /
CCOC(=O)C1CCCN(S(=O)(=O)NC[C@H]2O[C@@H](n3cnc4c(N)ncnc43)[C@H](O)[C@@H]2O)C1 (some centres undefined) | / | -4 | i | 2 | / | /
N=C1/C(=C\c2ccc(-c3ccc(C(=O)O)cc3)o2)C(=O)N=C2SC=C(c3ccccc3)N12 | / | 50 | + | -40 | / | /
CCOC(=O)C1CCN(C(=O)COC(=O)CNS(=O)(=O)c2ccc(SC)c([N+](=O)[O-])c2)CC1 | / | 11 | i | 0 | / | /
O=C(NCC1(O)CCCCC1)C1CCC(=O)N(CCc2ccccc2)C1 (centres undefined) | 2 | 0 | i | 0 | / | /
Cc1ccc(SC(C)C(=O)NCc2ccncc2)cc1 (centres undefined) | 114* | -6 | i | -3 | 6 | 7
CCN(CC)c1ccc(/C=C/C(=O)C2C(=O)C=C(C)OC2=O)cc1 (centres undefined) | 48* | -93 | / | 76 | 33* | 40*
N#Cc1c(N)n(CCNC(=O)c2cccs2)c2nc3ccccc3nc12 | 63* | 16 | i | 5 | 45* | 59*
Cc1ccc(/C=C2\SC(N3CCCC3)=NC2=O)cc1 | -1 | / | / | / | / | /
C=CCN1C=CC(=C/C=C(/C#N)C(=O)OCC)C=C1 | 176* | 164 | / | 178 | 187* | 173*
CSc1ccc(C2NC(=O)c3c(sc4c3CCN(C)C4)N2)cc1 (centres undefined) | 105* | 46* | / | 54 | 97* | 101*
Cc1ccsc1C1NC(=O)c2c(sc3c2CCN(C)C3)N1 (centres undefined) | 61* | 18 | i | 16 | 56* | 65*
COc1cc(/C=N/NC(=O)c2sc(N)c(C#N)c2C)ccc1O | 54* | -8 | i | 2 | 2 | 10
CN(Cc1cnn(-c2ccccc2)c1)C(=O)c1ccc(S(=O)(=O)NCc2ccco2)cc1 | / | 45* | i | 4 | / | /
NC(=O)N/N=C/c1sc(=O)n(-c2ccccc2)c1Cl | 39* | 14 | / | 27 | 47* | 66*
CN(C)S(=O)(=O)c1ccc(C(=O)NCc2cccs2)cc1 | 11 | -7 | i | -1 | / | /
C=CCn1c(C)c(/C=C/c2cc[n+](C)cc2)c2ccccc21 | 119* | 140 | / | 181 | 127* | 122*
CCN(CC)c1ccc(C=C(c2nnnn2-c2ccc(C)cc2)c2nnnn2-c2ccc(C)cc2)cc1 | 77* | 9 | / | 20 | 73* | 85*
O=C(Nc1cc(F)cc(F)c1)c1ccc(NCCc2ccccc2)c([N+](=O)[O-])c1 | 67* | 119 | / | 115 | 92* | 102*
Nc1c(C=C2C=CC(=O)C=C2)c(=O)nc2sc(CC(=O)N3CCCC3)nn12 | 4 | 3 | i | 0 | / | /
N#C/C(=C/c1ccc(N2CCCCCC2)o1)c1cccc(F)c1 | 160* | 13 | / | 98 | 177* | 163*
SMILES | TPT1 inh | CSN deneddyl inh | Rpn11 inh | HNF4A DNA FP | caTPT1 confirm | RNase T1 inh
O=C(c1ccc(CS(=O)Cc2ccccc2Cl)o1)N1CCN(C2CCCCC2)CC1 (centres undefined) | 117* | -5 | i | -2 | 7 | 4
Cc1ccc(-c2cn3nc(-c4ccccc4)c(-c4ccccc4)nc3n2)cc1 | 68* | 9 | i | -39 | 71* | 75*
CCN1C(=O)S/C(=C\c2ccc(N3CCOCC3)cc2C)C1=O | 39* | 23 | i | 27 | 55* | 69*
CCCOc1ccc(/C=C2\SC(=S)N(CC3CCCO3)C2=O)cc1 (centres undefined) | 3 | -7 | i | -1 | / | /
COCCN=c1scc(-c2ccc3c(c2)NC(=O)CO3)n1/N=C(\C)c1ccc(O)cc1 | 27* | 13 | i | 4 | 10 | 18
CCOc1cccc(OCCOCCNC(C)(C)C)c1 | 38* | 1 | i | 4 | 8 | 10
CNC(=O)/C(C#N)=C1/SC(Cc2ccc(F)cc2)C(=O)N1c1ccccc1 (centres undefined) | -5 | -1 | i | 1 | / | /
COc1cc(S(=O)(=O)Nc2ccc3c(c2)C(=O)N(C)C3=O)ccc1NC(C)=O | / | 5 | i | -2 | / | /
Cc1ccc(S(=O)(=O)N2CCCCC2)cc1NC(=O)COC(=O)c1cccn1C | / | 1 | i | 0 | / | /
CC1=CC2=NC(=O)/C(=C/c3coc4ccc(Cl)cc4c3=O)C(=N)N2O1 | 78* | 11 | / | 55 | 73* | 77*
Cc1ccc(C(=O)Nc2ccc(C(=O)N/N=C/c3ccncc3)cc2)cc1 | 0 | / | / | / | / | /
CCN(CC)c1ccc2cc(C(C)=O)c(=O)oc2c1 | 131* | 97 | / | / | 109* | 109*
COCCN(C)Cc1nc(C(c2ccccc2)c2ccccc2)no1 | -4 | 2 | i | 5 | / | /
CCOc1cc(CNc2ccc(O)cc2)ccc1OCc1ccc(Cl)cc1Cl | 0 | 44* | i | -1 | / | /
O=C1NC[C@H](CCCCN2CCN(Cc3ccccc3)C(=O)C2=O)N(CCc2ccc(O)cc2)C1=O | / | -4 | / | 4 | / | /
O=C(COc1ccccc1)c1cn(CC(=O)N2CCOCC2)c2ccccc12 | 27* | 16 | i | 8 | 26* | 37*
CN(C)CCCNC(=O)C(=O)NCC1OCCN1S(=O)(=O)c1cc(F)ccc1F (centres undefined) | -2 | 1 | i | 2 | / | /
NCCCC[C@H]1CN=C(N)N1CCCCC1CCCCC1 | -5 | -6 | i | 0 | / | /
Cc1ccc(-n2c(-c3ccc(Cl)cc3)n[nH]c2=S)c(C)c1 | 1 | 1 | i | 0 | / | /
Cc1cc(N2CCOCC2)ccc1/C=C1\SC(=O)N(C(C)C)C1=O | 37* | 4 | i | 14 | 52* | 64*
COc1cccc(NC(=O)Nc2cc(C)on2)c1 | -1 | 2 | i | -8 | / | /
CC(=O)N1C[C@H]2CON(C)[C@H]2C[C@H]1c1ccccc1Br | / | -1 | i | -5 | / | /
